Experimental data from different studies.
Each line is one published result; the experiments were not run side by side.
Effect on: metabolic stability
Host: human
Medium: liver microsomes

| Compound | tested at | pH | microsomal CLint [µL/min/mg] |
| --- | --- | --- | --- |
| CC(C)NCCOCC(=O)N1CCC[C@H](C(=O)NCc2nc(-c3ccc(C(F)(F)F)cc3)cs2)C1 | 0.5 µM | – | 13 |
| c1ccc(Oc2ccc(Nc3c4c(nc5ccccc35)CCC4)cc2)cc1 | 0.5 µM | – | 31 |
| O=C(N1CCCCC1)C12CC(c3ccccc3)(C1)C2 | 2 µM | pH 7.4 | 24 |
| Cc1ccc(C(C)(C)c2ccc(NC(=O)CN(C)c3ccccc3N3CCCC3=O)cc2)cc1 | – | – | 263 |
| O=c1c2c([nH]c3cccc(Oc4ccc(OC(F)(F)F)cc4)c13)CCCC2 | 1 µM | pH 7.4 | 109 |
| Cc1ccc(N(C)c2ccc(NC(=O)CN(C)c3cccnc3N3CCCC3=O)cc2)cc1 | – | – | 222 |
| N#Cc1ccc(-c2csc(CNC(=O)[C@H]3CCCN(C(=O)N4CCCO4)C3)n2)cc1 | 0.5 µM | – | 112 |
| CC(C)N(c1ccc(Cl)c(F)c1)c1ccc(NC(=O)CN(C)c2ccccc2N2CCCC2=O)cn1 | – | – | 287 |
| N#Cc1ccc(-c2csc(CNC(=O)[C@H]3CCCN(C(=O)COC4CC4)C3)n2)cc1 | 0.5 µM | – | 49 |
| O=c1c2c([nH]c3cc(Oc4ccc(OC(F)(F)F)cc4)c(F)cc13)CCCC2 | 1 µM | pH 7.4 | 72.5 |
| Cc1ccc(N(C)c2ccc(NC(=O)CN(C)c3cc(F)ccc3N3CCCC3=O)cc2)cc1 | – | – | 260 |
| CC1(C)NC(=O)N(c2ccc(F)c(CC(F)(F)F)c2)C1=O | – | – | < 7 |
| CNc1ccc(C(N)=O)cn1 | 1 µM | pH 7.4 | < 3 |
| O=C(NCc1nc(-c2ccccc2)cs1)[C@H]1CCCN(C(=O)[C@H]2CCCO2)C1 | 0.5 µM | – | 35 |
| Cc1ccc(Oc2ccc(NC(=O)CNc3ccccc3N3CCCC3=O)cc2)cc1 | – | – | 102 |
| O=c1c2ccc(Oc3ccccc3OC(F)(F)F)cc2[nH]c2cc(Cl)cc(F)c12 | 1 µM | pH 7.4 | 20.3 |
| Cc1cc2c(C(=O)O)cccc2n1-c1nc2c(c(NCc3ccccc3)n1)CCCN2 | 1 µM | pH 7.4 | 9.07 |
| CC1(C)NC(=O)N(c2cc(C(F)(F)F)c(F)cc2C#N)C1=O | – | – | < 7 |
| CCN(CC)CCNC(=O)c1c(C)[nH]c(/C=C2\C(=O)Nc3ccc(F)cc32)c1C | 1 µM | pH 7.4 | 25.6 |
| COCC(=O)N1CCC[C@H](C(=O)NCc2nc(-c3ccc(Cl)cc3)cs2)C1 | 0.5 µM | – | 25 |
| C#C[C@]1(OC(C)=O)CC[C@H]2[C@@H]3CCC4=CC(=NO)CC[C@@H]4[C@H]3CC[C@@]21CC (mixture of isomers) | – | – | 70.1 |

| Compound | tested at | pH | microsomal CLint [µL/min/mg] |
| --- | --- | --- | --- |
| Cc1ccc(Oc2ccc(NC(=O)CNc3ccccc3-n3cncn3)cc2)cc1 | – | – | 98 |
| CC1(C)NC(=O)N(c2ccc3c(c2)OC(F)(F)O3)C1=O | – | – | < 7 |
| CCN(c1ccc(C)cc1)c1ccc(NC(=O)CN(C)c2ccccc2N2CCCC2=O)cn1 | – | – | 408 |
| CC1(C)CCC(C(=O)NCc2nc(-c3ccc(C#N)cc3)cs2)CN1C(=O)COCCF (racemic) | 0.5 µM | – | 219 |
| O=c1c2ccccc2[nH]c2cc(Oc3ccc(OC(F)(F)F)cc3)ccc12 | 1 µM | pH 7.4 | 20.9 |
| CCOCC(=O)N1CCC[C@H](C(=O)NCc2nc(-c3ccc(-n4cccn4)cc3)cs2)C1 | 0.5 µM | – | 64 |
| Cc1ccc(Nc2cnnc3ccc(-c4ccc(N5CCCN(C)CC5)cc4)cc23)cn1 | – | – | 75 |
| Cc1cc(N2C(=O)NC(C)(C)C2=O)cc(C(F)(F)F)n1 | – | – | < 7 |
| Cc1[nH]c(C)c(S(=O)(=O)Nc2ccc(C(F)(F)F)c(Cl)c2)c1C(=O)N1CCC(F)(F)C1 | – | – | 68 |
| O=c1c2ccc(OCc3cccc(OC(F)(F)F)c3)cc2[nH]c2cc(F)cc(Cl)c12 | 1 µM | pH 7.4 | 22.5 |
| CC1(C)NC(=O)N(c2ccc(F)c(Br)c2)C1=O | – | – | < 7 |
| CN1CCN(c2ccc(-c3ccc4nncc(Nc5ccc(OC(F)(F)F)cc5)c4c3)cc2)CC1 | – | – | 30 |
| O=c1c2ccc(OCc3cccc(C(F)(F)F)c3)cc2[nH]c2ccc(Cl)c(F)c12 | 1 µM | pH 7.4 | 2.73 |
| CC1(C)NC(=O)N(c2ccc(F)c(F)c2)C1=O | – | – | < 7 |
| CCCCCCCCCCCCCCCC(=O)NCCOC(=O)C[C@@H](CN)CC(C)C | 1 µM | pH 7.4 | 22.9 |
| O=c1c2ccc(Oc3ccc(OC(F)(F)F)cc3)cc2[nH]c2ccc(F)c(Cl)c12 | 1 µM | pH 7.4 | 7.54 |
| CC1(C(F)(F)F)NC(=O)N(c2ccc(F)c(C(F)(F)F)c2)C1=O (centres unmarked) | – | – | < 7 |
| COCC(=O)N1CCC[C@H](C(=O)NCc2nc(-c3ccc(C(F)(F)F)cc3)cs2)C1 | 0.5 µM | – | 37 |
| CC(C)N(c1ccc(C#N)cc1)c1ccc(NC(=O)CN(C)c2ccccc2N2CCCC2=O)cn1 | – | – | 309 |
| O=c1c2c(F)cc(Cl)cc2[nH]c2cccc(Oc3ccc(OC(F)(F)F)cc3)c12 | 1 µM | pH 7.4 | 5.86 |
